In ChEMBL document CHEMBL1127430, “Novel zinc chelators which inhibit the binding of HIV-EP1 (HIV enhancer binding protein) to NF-kappa B recognition sequence” (J Med Chem, 1994):

Tests used:
[1] = target: Zinc finger protein 40 (Homo sapiens) (UniProt P15822); assay: Inhibition of human DNA binding to HIV-EP1 (enhancer binding protein) at 0.01 mM concentration
[2] = target: Zinc finger protein 40 (Homo sapiens) (UniProt P15822); assay: Inhibition of human DNA binding to HIV-EP1 (enhancer binding protein) at 0.1 mM concentration
[3] = target: Zinc finger protein 40 (Homo sapiens) (UniProt P15822); assay: Inhibition of human DNA binding to HIV-EP1 (enhancer binding protein) at 0.4 mM concentration
[4] = target: Zinc finger protein 40 (Homo sapiens) (UniProt P15822); assay: Inhibition of human DNA binding to HIV-EP1 (enhancer binding protein) at 0.7 mM concentration
[5] = target: Zinc finger protein 40 (Homo sapiens) (UniProt P15822); assay: Inhibition of human DNA binding to HIV-EP1 (enhancer binding protein) at 0.7 mM concentration and 0.7 mM of ZnSO4
How it was run: (§1)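 Same HIV-EP1 κB-site binding assay: protein with ligand and poly(dI-dC), 30 min at room temperature, in H2O-CH3OH (96:4), then labelled κB oligonucleotide. ZnSO4 at the stated level was introduced either during or after the ligand inhibition reaction. Read-out is percentage of HIV-EP1 bound to DNA.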

[6] = target: Zinc finger protein 40 (Homo sapiens) (UniProt P15822); assay: Inhibition of human DNA binding to HIV-EP1 (enhancer binding protein) at 0.7 mM concentration and 2.1 mM of ZnSO4; how it was run: as §1
[7] = target: Zinc finger protein 40 (Homo sapiens) (UniProt P15822); assay: Inhibition of human DNA binding to HIV-EP1 (enhancer binding protein) at 1.0 mM concentration
[8] = target: Zinc finger protein 40 (Homo sapiens) (UniProt P15822); assay: Inhibition of human DNA binding to HIV-EP1 (enhancer binding protein) at 0.05 mM concentration
[9] = target: Zinc finger protein 40 (Homo sapiens) (UniProt P15822); conditions: 4.0 mM

Sequence of Zinc finger protein 40 (Homo sapiens) (P15822 whole entry, looked up): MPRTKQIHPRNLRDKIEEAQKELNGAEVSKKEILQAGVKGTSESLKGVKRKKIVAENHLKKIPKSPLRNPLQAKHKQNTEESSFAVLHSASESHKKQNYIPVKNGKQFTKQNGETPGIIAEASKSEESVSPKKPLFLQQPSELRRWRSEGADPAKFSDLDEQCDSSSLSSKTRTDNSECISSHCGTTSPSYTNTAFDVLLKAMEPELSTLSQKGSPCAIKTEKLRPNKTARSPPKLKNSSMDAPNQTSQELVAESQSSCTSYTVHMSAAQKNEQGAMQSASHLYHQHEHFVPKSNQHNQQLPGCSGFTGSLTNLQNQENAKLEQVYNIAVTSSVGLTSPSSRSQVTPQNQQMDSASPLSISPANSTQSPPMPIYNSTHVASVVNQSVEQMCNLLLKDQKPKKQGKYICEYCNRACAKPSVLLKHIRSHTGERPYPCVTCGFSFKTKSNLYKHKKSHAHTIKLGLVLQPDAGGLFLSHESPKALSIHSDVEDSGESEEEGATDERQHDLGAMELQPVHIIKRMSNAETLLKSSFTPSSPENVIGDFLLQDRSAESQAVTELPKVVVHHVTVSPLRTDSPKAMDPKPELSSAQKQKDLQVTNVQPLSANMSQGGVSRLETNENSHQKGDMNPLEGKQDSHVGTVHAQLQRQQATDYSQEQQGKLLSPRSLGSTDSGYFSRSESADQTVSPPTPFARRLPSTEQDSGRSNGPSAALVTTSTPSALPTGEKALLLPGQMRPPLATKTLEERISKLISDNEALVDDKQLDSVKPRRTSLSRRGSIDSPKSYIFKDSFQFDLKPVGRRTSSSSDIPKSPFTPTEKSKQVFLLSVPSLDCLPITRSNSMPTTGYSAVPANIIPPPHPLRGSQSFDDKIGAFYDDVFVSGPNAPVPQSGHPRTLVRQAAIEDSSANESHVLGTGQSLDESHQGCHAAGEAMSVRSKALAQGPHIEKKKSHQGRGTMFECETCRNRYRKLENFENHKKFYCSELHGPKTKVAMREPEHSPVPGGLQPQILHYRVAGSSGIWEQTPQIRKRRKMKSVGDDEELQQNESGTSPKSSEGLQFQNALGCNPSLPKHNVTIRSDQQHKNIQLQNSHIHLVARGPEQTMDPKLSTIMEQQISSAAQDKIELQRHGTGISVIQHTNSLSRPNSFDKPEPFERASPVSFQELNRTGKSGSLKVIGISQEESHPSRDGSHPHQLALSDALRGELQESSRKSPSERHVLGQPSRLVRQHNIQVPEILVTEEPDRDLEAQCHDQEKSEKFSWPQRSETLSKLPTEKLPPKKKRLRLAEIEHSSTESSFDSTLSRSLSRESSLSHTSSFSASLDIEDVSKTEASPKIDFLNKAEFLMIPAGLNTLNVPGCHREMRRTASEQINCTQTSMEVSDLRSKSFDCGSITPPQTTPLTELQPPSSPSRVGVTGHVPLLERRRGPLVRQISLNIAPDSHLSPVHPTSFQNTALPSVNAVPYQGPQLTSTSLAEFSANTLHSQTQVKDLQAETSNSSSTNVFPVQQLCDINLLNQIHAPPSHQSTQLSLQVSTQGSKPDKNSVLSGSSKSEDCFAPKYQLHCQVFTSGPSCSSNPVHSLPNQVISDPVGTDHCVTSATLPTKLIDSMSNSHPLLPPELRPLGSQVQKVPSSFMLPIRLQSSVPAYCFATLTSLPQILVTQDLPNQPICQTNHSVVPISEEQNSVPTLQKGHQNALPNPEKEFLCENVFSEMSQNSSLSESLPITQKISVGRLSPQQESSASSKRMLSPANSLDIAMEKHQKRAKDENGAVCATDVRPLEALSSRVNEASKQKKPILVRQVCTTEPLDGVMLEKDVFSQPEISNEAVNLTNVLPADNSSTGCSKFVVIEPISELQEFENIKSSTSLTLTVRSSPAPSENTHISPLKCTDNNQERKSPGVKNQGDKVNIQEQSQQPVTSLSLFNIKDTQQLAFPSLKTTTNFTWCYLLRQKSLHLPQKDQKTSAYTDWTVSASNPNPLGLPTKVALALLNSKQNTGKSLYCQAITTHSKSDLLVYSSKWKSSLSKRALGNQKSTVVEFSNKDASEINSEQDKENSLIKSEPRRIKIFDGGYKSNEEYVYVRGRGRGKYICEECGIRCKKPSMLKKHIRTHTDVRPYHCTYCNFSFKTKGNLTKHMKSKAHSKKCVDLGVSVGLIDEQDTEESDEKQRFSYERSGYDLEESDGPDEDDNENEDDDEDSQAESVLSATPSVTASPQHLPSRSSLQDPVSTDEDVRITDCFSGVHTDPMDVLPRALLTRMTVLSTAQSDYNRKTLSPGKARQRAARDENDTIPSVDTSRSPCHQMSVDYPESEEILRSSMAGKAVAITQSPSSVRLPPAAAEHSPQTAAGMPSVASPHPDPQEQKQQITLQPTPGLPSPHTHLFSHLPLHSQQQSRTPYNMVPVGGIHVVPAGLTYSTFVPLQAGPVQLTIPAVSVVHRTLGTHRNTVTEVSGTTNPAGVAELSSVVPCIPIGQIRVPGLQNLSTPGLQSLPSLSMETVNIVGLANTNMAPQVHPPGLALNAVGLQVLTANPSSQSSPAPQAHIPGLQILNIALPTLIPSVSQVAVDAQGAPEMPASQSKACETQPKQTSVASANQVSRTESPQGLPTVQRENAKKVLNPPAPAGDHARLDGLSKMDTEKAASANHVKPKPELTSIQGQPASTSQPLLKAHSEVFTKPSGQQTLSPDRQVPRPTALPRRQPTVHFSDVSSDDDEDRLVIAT

Row | Binding [1] [%] | Binding [2] [%] | Binding [3] [%] | Binding [4] [%] | Binding [5] [%] | Binding [6] [%] | Binding [7] [%] | Binding [8] [%] | Binding [9] [%] | SMILES
1 | 100 | 68 | 4 | 0 | 100 | 100 | 0 | 81 | – | COC(=O)[C@H](Cc1c[nH]cn1)NCc1cc(N(C)C)cc(CN[C@@H](Cc2c[nH]cn2)C(=O)OC)n1
2 | – | – | – | – | – | – | 33 | – | 16 | O=C(O)CN(CCN(CC(=O)O)CC(=O)O)CC(=O)O
